Data: ChEMBL document CHEMBL4052823, “Extra Sugar on Vancomycin: New Analogues for Combating Multidrug-Resistant Staphylococcus aureus and Vancomycin-Resistant Enterococci” (J Med Chem, 2018)
Values after ≈ are worked out from the molar mass of the structure shown. Active and inactive are the calls of the source. The rule behind the calls is not given here.

Legend:
Staphylococcus aureus [1] = experiment: Antibacterial activity against vancomycin/methicillin-susceptible Staphylococcus aureus Newman […] after 24 hrs by broth microdilution method; assay type: functional
Procedure, shortened: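 Broth microdilution in cation-adjusted Mueller-Hinton II broth. […] Each well received ~10^5 CFU of exponential-phase bacteria and was incubated at 37 °C for 24 h. MIC was taken as the lowest concentration giving complete growth inhibition, interpreted per CLSI.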

Staphylococcus aureus [2] = experiment: Antibacterial activity against healthcare-associated methicillin-resistant/vancomycin-intermediate Staphylococcus aureus Mu50 after 24 hrs by broth microdilution method; assay type: functional; conditions: Mu50, 24 h
Procedure, shortened: (§1)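 Broth microdilution in cation-adjusted Mueller-Hinton II broth. DMSO stocks were diluted in broth and twofold serially from 128 to 0.0625 μg/mL or lower. Each well was inoculated with ~10^5 CFU of exponential-phase bacteria and incubated at 37 °C for 24 h. MIC was the lowest concentration giving complete growth inhibition, read per CLSI. Growth controls contained broth plus DMSO.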

Staphylococcus aureus [3] = experiment: Potency index, ratio of telavancin MIC90 to test compound MIC90 for vancomycin/methicillin-susceptible Staphylococcus aureus Newman […]; assay type: functional
Enterococcus faecium [4] = experiment: Antibacterial activity against glycopeptide-resistant Enterococcus faecium Efm-HS-0649 vanA after 24 hrs by broth microdilution method; assay type: functional; conditions: Efm-HS-0649, 24 h; procedure, shortened: as §1
Enterococcus faecium [5] = experiment: Antibacterial activity against glycopeptide-resistant Enterococcus faecium Efm-HS-06188 vanA after 24 hrs by broth microdilution method; assay type: functional; conditions: Efm-HS-06188, 24 h; procedure, shortened: as §1
Enterococcus faecium [6] = experiment: Antibacterial activity against glycopeptide-resistant Enterococcus faecium Efm-HS-0847 vanM after 24 hrs by broth microdilution method; assay type: functional; conditions: Efm-HS-0847, 24 h; procedure, shortened: as §1
Enterococcus faecium [7] = experiment: Antibacterial activity against glycopeptide-resistant Enterococcus faecium Efm-HS-08257 vanM after 24 hrs by broth microdilution method; assay type: functional; conditions: Efm-HS-08257, 24 h; procedure, shortened: as §1
Enterococcus faecium [8] = experiment: Antibacterial activity against glycopeptide-resistant Enterococcus faecium Efm-HS-vb01 vanB after 24 hrs by broth microdilution method; assay type: functional; conditions: Efm-HS-vb01, 24 h; procedure, shortened: as §1
Enterococcus faecium [9] = experiment: Potency index, ratio of telavancin MIC90 to test compound MIC90 for glycopeptide-resistant Enterococcus faecium Efm-HS-vb01 vanB; assay type: functional
Enterococcus faecium [10] = experiment: Potency index, ratio of oritavancin MIC90 to test compound MIC90 for glycopeptide-resistant Enterococcus faecium Efm-HS-vb01 vanB; assay type: functional
Staphylococcus aureus [11] = experiment: Antibacterial activity against methicillin-resistant Staphylococcus aureus USA300 LAC infected in BALB/c mouse assessed as mouse survival rate at 7 mg/kg, ip administered as single dose measured after 10 days relative to control; assay type: functional; conditions: 240 h
Procedure, shortened: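 Female BALB/c mice, 6−8 weeks old, were anesthetized with pentobarbital and infected retro-orbitally with ~2.35 × 10^8 CFU of exponential-phase USA300 LAC, 15 per group. A single 7 mg/kg ip dose was given 1 h after infection. Deaths were recorded daily to build survival curves.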

Staphylococcus aureus [12] = experiment: Antibacterial activity against healthcare-associated methicillin-resistant/vancomycin-intermediate Staphylococcus aureus Mu50 infected in BALB/c mouse assessed as decrease in liver CFU levels at 7 mg/kg, ip administered twice in 24 hrs interval measured after 5 days; assay type: functional, organism-based
Procedure, shortened: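 Female BALB/c mice, 6−8 weeks old, were anesthetized with pentobarbital and infected retro-orbitally with ~3.8 × 10^8 CFU of exponential-phase Mu50, 12 per group. Treatment started 1 h post-infection: 7 mg/kg ip in sterile water, two doses 24 h apart. At day 5 mice were euthanized and liver homogenates plated on TSA for CFU counts. Groups were compared by two-tailed Mann−Whitney test.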

[13] = Half life in CD1 mouse at 5 mg/kg, iv; assay type: ADME, organism-based; conditions: in vivo
Procedure, shortened: (§2)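 Fasted male CD-1 mice (18−22 g), 5 mg/kg single dose into the tail vein, 6 per group. Blood sampled at 0.25, 0.75, 2, 4, 8 and 24 h and analysed by UPLC-MS/MS. T1/2, AUClast, AUCINF_obs, CL_obs, MRTINF_obs and VSS_obs were calculated for each animal from its time−concentration curve.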

[14] = AUClast in CD1 mouse at 5 mg/kg, iv; assay type: ADME, organism-based; set-up: dose 5 mg/kg, route intravenous, time 0 - last; conditions: in vivo; procedure, shortened: as §2
[15] = AUC (infinity) in CD1 mouse at 5 mg/kg, iv; assay type: ADME, organism-based; set-up: dose 5 mg/kg, route intravenous, time infinity; conditions: in vivo; procedure, shortened: as §2
[16] = Clearance in CD1 mouse at 5 mg/kg, iv; assay type: ADME, organism-based; conditions: in vivo; procedure, shortened: as §2
[17] = MRT (infinity) in CD1 mouse at 5 mg/kg, iv; assay type: ADME, organism-based; conditions: in vivo; procedure, shortened: as §2
[18] = Volume of distribution at steady state in CD1 mouse at 5 mg/kg, iv; assay type: ADME, organism-based; conditions: in vivo, read-out: Vdss
Procedure, shortened: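 Fasted male CD-1 mice (18−22 g), 5 mg/kg single dose into the tail vein, 6 per group. T1/2, AUClast, AUCINF_obs, CL_obs, MRTINF_obs and VSS_obs were calculated for each animal from its time−concentration curve.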

L02 = experiment: Cytotoxicity against human HL7702 cells assessed as decrease in cell viability at 10 to 100 uM after 72 hrs by CCK8 assay; assay type: cell-based; conditions: l02, 72 h
Procedure, shortened: (§3)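 HK-2 and HL-7702 cells were seeded at ~5000 cells/well, incubated overnight, then exposed to compound at final 10, 50 and 100 μM for 72 h. CCK-8 was added for 1.5 h at 37 °C and OD450 read. Viability was OD treated / OD untreated × 100, with triplicates.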

HK-2 = experiment: Cytotoxicity against human HK2 cells assessed as decrease in cell viability at 10 to 100 uM after 72 hrs by CCK8 assay; assay type: cell-based; conditions: hk-2, 72 h; procedure, shortened: as §3
[19] = Binding affinity to Ac2Lys-dAla-dAla at 2 mM by 1H-13C HSQC NMR method
Procedure, shortened: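 Constant-time [13C,1H]-HSQC at 600 MHz. The compound (2 mM in D2O, pH 3.1, 25 °C) was recorded alone, then again after adding Ac2Lys-dAla-dAla to a final 10 mM under the same conditions. Spectra were overlaid.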

Blood = experiment: Drug uptake in CD1 mouse blood at 5 mg/kg, iv; assay type: ADME, organism-based; conditions: in vivo; procedure, shortened: as §2

Compound: CN[C@H](CC(C)C)C(=O)N[C@H]1C(=O)N[C@@H](CC(N)=O)C(=O)N[C@H]2C(=O)N[C@H]3C(=O)N[C@H](C(=O)N[C@H](C(=O)O)c4cc(O)c(CNCCO[C@@H]5O[C@H](CO)[C@H](O)[C@H](O)[C@H]5O)c(O)c4-c4cc3ccc4O)[C@H](O)c3ccc(c(Cl)c3)Oc3cc2cc(c3O[C@@H]2O[C@H](CO)[C@@H](O)[C@H](O)[C@H]2O[C@H]2C[C@](C)(NCc3ccc(-c4ccc(C(F)(F)F)cc4)cc3)[C@H](O)[C@H](C)O2)Oc2ccc(cc2Cl)[C@H]1O
- MIC90 (Staphylococcus aureus [1]): 0.03 µg/mL (≈ 0.0156 µM)
- MIC90 (Staphylococcus aureus [2]): 0.25 µg/mL (≈ 0.13 µM)
- Ratio (Staphylococcus aureus [3]): 8 - 16
- MIC (Enterococcus faecium [4]): 2 µg/mL (≈ 1.04 µM)
- MIC (Enterococcus faecium [5]): 1 µg/mL (≈ 0.521 µM)
- MIC (Enterococcus faecium [6]): 8 µg/mL (≈ 4.17 µM)
- MIC (Enterococcus faecium [7]): 2 µg/mL (≈ 1.04 µM)
- MIC (Enterococcus faecium [8]): ≤ 0.06 µg/mL
- Ratio (Enterococcus faecium [9]): 16
- Ratio (Enterococcus faecium [10]): 4
- survival at 7 mg/kg (Staphylococcus aureus [11]): 86.7%
- Activity (Staphylococcus aureus [12]): Active
- half-life [13]: 2.94 h
- AUC(0-t) [14]: 16600 ng·h/mL
- AUC(0-inf) [15]: 20000 ng·h/mL
- clearance [16]: 4.42 mL/min/kg
- MRT inf [17]: 4.21 h
- Vd [18]: 1.08 L/kg
- Activity (L02): Non-Toxic
- Activity (HK-2): Non-Toxic
- Activity [19]: Active
- Drug uptake (Blood): > 1 µg/mL
